# CXCR6 inh: inhibitors of human CXCR6 receptor; O00574; CHO-K1 PathHunter CXCR6 beta-arrestin, luminescence; inhibition, % at 20 µM; hit rate 0.36% among 360,000; AID 602244; in the data active means inhibition above about 34%, passing the limit was not always enough;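 further: antagonist mode with CXCL16 agonist at 10 nM final; 0% = 10 nM CXCL16 with DMSO and 100% = unstimulated wells without agonist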
# A3A deaminase: inhibitors of human APOBEC3A DNA deaminase | recombinant A3A, FAM/TAMRA ssDNA deamination fluorescence | AID 493011 | hit rate 0.41% among 330,000 | inhibition, % at 20 µM;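 active means at least 40% inhibition at 20 µM here, with at most 30% in a related deaminase screen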;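 further: plate controls were A3A with DMSO for no effect and wells lacking A3A enzyme for full effect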
# Target sequence (P31941 whole entry, looked up): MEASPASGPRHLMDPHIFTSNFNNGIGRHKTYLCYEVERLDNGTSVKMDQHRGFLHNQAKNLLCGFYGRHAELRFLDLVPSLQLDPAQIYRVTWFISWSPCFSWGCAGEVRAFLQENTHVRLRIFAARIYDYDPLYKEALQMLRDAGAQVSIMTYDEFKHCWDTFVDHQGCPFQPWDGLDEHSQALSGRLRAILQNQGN
# APOBEC3G inh: inhibitors of human APOBEC3G DNA deaminase; hit rate 0.28% among 330,000; inhibition, % at 20 µM; recombinant A3G, ssDNA deamination FAM/TAMRA fluorescence; AID 493012;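 active means inhibition of at least 40% at 20 µM, with no more than 30% in the related APOBEC3A deaminase screen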;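 further: plate controls were DMSO wells with A3G for no effect and wells lacking A3G enzyme for full effect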
# APJ antagonist: APJ receptor antagonism; P35414; CHO-K1 APJ beta-arrestin complementation, luminescence; inhibition, % at 20 µM; hit rate 0.32% among 330,000;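 active means inhibition above about 40% at 20 µM, limit read from the data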;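 further: cells challenged with 10 nM apelin-13 agonist together with compound; plate controls were apelin-13 plus DMSO wells for no effect and DMSO wells lacking apelin-13 for full effect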
# Target sequence (P35414 whole entry, looked up): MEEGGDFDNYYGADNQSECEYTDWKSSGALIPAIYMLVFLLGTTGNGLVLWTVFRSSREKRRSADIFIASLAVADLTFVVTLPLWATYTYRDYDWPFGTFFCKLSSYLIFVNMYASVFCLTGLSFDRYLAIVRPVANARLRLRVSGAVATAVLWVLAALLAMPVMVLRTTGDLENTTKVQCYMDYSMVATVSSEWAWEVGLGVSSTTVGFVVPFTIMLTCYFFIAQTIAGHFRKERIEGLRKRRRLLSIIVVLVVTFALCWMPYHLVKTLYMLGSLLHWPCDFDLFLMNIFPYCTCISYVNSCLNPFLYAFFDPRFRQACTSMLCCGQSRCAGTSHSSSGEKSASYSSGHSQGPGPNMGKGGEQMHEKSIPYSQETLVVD
# CCR6 antag: CCR6 (human) receptor antagonism. CHO-K1 CCR6 PathHunter beta-arrestin, luminescence, CCL20-stimulated. inhibition, % at 20 µM. hit rate 0.49% among 340,000. AID 493098. P51684;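 active means compounds whose inhibition of the agonist-driven luminescence signal at 20 µM reaches about 50%, limit read from the data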;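 further: cells stimulated with CCL20 at 14 nM final; plate controls were DMSO with CCL20 for no effect and DMSO without agonist for full effect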
# APJ ag: agonists of human APJ apelin receptor | P35414 | CHO-K1 APJ PathHunter beta-arrestin, luminescence; 0% DMSO wells, 100% apelin | activation, % at 20 µM | hit rate 0.11% among 330,000;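 active means activation more than six SD over the plate average, tested at 20 µM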;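 further: 0% = DMSO alone and 100% = apelin-13 at 10 nM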
#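 Assay system: CHO-K1 cells stably expressing ProLink-tagged human APJ and arrestin–beta-gal acceptor. Compound dosing: 20 µM single point, 1% DMSO. Times: 16-18 h seeding, 90 min dark compound exposure, 60 min detection. Detection: beta-gal luminescence. Evaluation: APJ–arrestin association signal. Controls: negative DMSO alone, positive Apelin-13 at 10 nM.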
# APOBEC3A confirm: confirmation of human APOBEC3A DNA deaminase inhibitors. inhibition, % at 20 µM. hit rate 63% among 1,400. shares compounds with A3A deaminase. recombinant A3A, ssDNA deaminase UDG fluorescence assay. AID 493151;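 active means inhibition reaching a set limit, 80% of the first screen's cutoff, at 20 µM in any replicate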;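 further: plate controls were DMSO wells with A3A for no effect and wells lacking A3A enzyme for full effect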
# UDG ctr A3A: UDG inhibition in APOBEC3A counter-screen. 1,000 tested, under 10 active. inhibition, % at 20 µM. UDG counterscreen, FAM/TAMRA uracil oligo fluorescence. AID 504714. shares compounds with A3A deaminase; call rule not given here
# Starred values were filed as active, the others as inactive; · = no result given. A selection: hits, their analogues and other compounds. The true share with any hit is near 1.4%.
SMILES,CXCR6 inh,A3A deaminase,APOBEC3G inh,APJ antagonist,CCR6 antag,APJ ag,APOBEC3A confirm,UDG ctr A3A
CCC(=O)/C=C1\Sc2ccc(OC)cc2N1CC,-3,0,-2,1,8,-3,·,·
Cc1ccc(/C=C/c2ccc(N(C)C)cc2)[n+](C)c1,8,60*,6,5,8,-5,67*,-3
O=C1c2ccccc2S(=O)(=O)c2cc(N3CCC4(CC3)OCCO4)ccc21,·,-3,-9,-3,-11,4,·,·
Cc1ccc(S(=O)(=O)NCC(NCc2ccc(F)cc2)c2ccccc2)cc1 (stereo unspecified),3,-6,-9,13,14,-2,·,·
COc1cc2[nH]c(C)c(-c3ccccc3)c(=O)c2cc1Cl,-3,·,·,·,·,·,·,·
COc1cc(NC(=O)c2noc3c2CCC3)c(OC)cc1Cl,-12,49*,21,3,10,-2,55*,1
CCCC1=[N+](CC)CCn2c(C)ccc21,0,60*,20,17,1,0,76*,0
CCN(CC)CCCNC(=O)C1CCN(c2ncnc3c2sc2cccc(F)c23)CC1,2,48*,-1,-6,8,-1,2,1
Fc1ccc(-c2nc(-c3cnccn3)no2)c(Cl)c1,0,-1,-4,2,8,-1,·,·
CSc1cccc(N2CC(C(=O)Nc3cccc(S(=O)(=O)N4CCCC4)c3)CC2=O)c1 (stereo unspecified),-8,56*,15,-5,12,-3,14,·
Cc1ccccc1OCCn1c(S(=O)(=O)O)nc2c(N)ncnc21,0,-5,-6,8,11,-3,·,·
O=C(NCc1cccnc1)c1cccc(S(=O)(=O)Nc2cccc(Cl)c2)c1,-2,-4,-8,0,-3,-2,·,·
O=C(CCN1C(=O)COc2ccccc21)NCc1ccco1,-7,64*,-1,-3,-2,-1,7,5
Cc1ccc(CNC(=O)CCNC(=O)c2ccc([N+](=O)[O-])cc2)cc1,-2,46*,12,-14,-5,-3,41*,1
COc1ccc2oc(C(=O)OCC(=O)Nc3cccc(S(=O)(=O)N4CCOCC4)c3)c(C)c2c1,-4,43*,-2,-12,19,-2,15,2
CCOC(=O)N1CCC(NC(=O)C2CCCN(C(=O)N3CCOc4ccccc43)C2)CC1 (stereo unspecified),-4,54*,-6,9,2,-1,-4,-1
O=C(c1cccnc1)N1CCN(c2ccc(Cl)cc2)CC1,6,48*,-6,4,-5,0,-4,-2
COc1ccc(-c2cc(=O)c3ccc(O)cc3o2)cc1OC,-2,·,·,·,·,·,·,·
Cn1c(SCC(=O)NCc2ccccc2)nnc1-c1ccc(NC(=O)CCc2ccccc2)cc1,-1,58*,14,-1,15,1,51*,-1
N#C/C(=C\c1cn(-c2ccccc2)nc1-c1cccnc1)c1nnc2n1CCCCC2,-8,43*,-3,2,9,1,-1,-2
COc1ccc(N2Cc3cccc(C(=O)N4CCN(C(=O)c5ccco5)CC4)c3C2=O)cc1,3,59*,29,4,6,3,43*,·
CCC(C)c1ccc(-n2c(=O)c3ccccc3n3c(=S)[nH]nc23)cc1 (stereo unspecified),0,-8,23,25,-9,5,·,·
CC(=O)c1ccc(S(=O)(=O)N2Cc3ccccc3CC2C(=O)O)cc1 (stereo unspecified),0,56*,19,-3,4,1,56*,2
CCCn1c(=O)c2ccccc2n2c(SCC(=O)c3ccccc3)nnc12,1,-6,0,7,9,-5,·,·
CC(CCc1ccccc1)NC(=O)COC(=O)CC1CC2CCC1C2 (stereo unspecified),-3,121*,-3,3,6,-1,-6,-3
SMILES,CXCR6 inh,A3A deaminase,APOBEC3G inh,APJ antagonist,CCR6 antag,APJ ag,APOBEC3A confirm,UDG ctr A3A
CC[n+]1c(/C=C/c2ccc(OC(C)=O)c(OC)c2)ccc2ccccc21,14,53*,20,28,12,-2,58*,·
COc1ccc(N(CC(=O)N2CCCCCC2)S(C)(=O)=O)cc1Cl,-6,-2,-3,-11,12,-2,·,·
O=C(NC1CCN(Cc2ccccc2)CC1)c1cccc(S(=O)(=O)Nc2ccc(F)cc2)c1,2,-4,-8,-8,-4,0,·,·
CC[n+]1c(/C=C/c2ccc(OC)c(OC)c2)ccc2ccccc21,5,79*,-14,4,6,-3,93*,0
CCCCOCCCN1CC(=O)N2[C@@H](Cc3c([nH]c4ccccc34)C2(C)C)C1=O,-2,-7,-5,-16,7,-1,·,·
COc1ccc(-n2ncc3c(SCC(=O)N4CCN(c5ccccc5OC)CC4)ncnc32)cc1,-3,-2,-4,5,12,7,·,·
CSCCC(NS(=O)(=O)/C=C/c1ccccc1)C(=O)O (stereo unspecified),2,-7,-4,-5,1,0,·,·
NC(=O)Cc1ccc(C(=O)CSc2nnc(-c3ccncc3)n2C2CC2)s1,-11,5,18,-11,-1,1,·,·
Cc1cccc(N2CCN(C(=O)CCS(=O)(=O)c3ccc(Br)cc3)CC2C)c1 (stereo unspecified),4,45*,18,-10,26,-4,29,·
O=C(NCc1n[nH]c(=S)n1-c1cccc(C(F)(F)F)c1)c1ccco1,5,-2,5,-11,5,2,·,·
Cc1ccc(-c2nn3c(C)nnc3s2)cc1NC(=O)c1ccc(-c2cccc(Cl)c2)o1,6,4,9,0,1,3,·,·
CN1CC[n+]2c(CN3C(=O)c4ccccc4C3=O)csc21,15,51*,27,-9,1,2,79*,5
Cc1ccc(C)c(NC(=O)C2CC(O)CN2C(=O)Oc2ccccc2)c1 (stereo unspecified),-5,54*,6,19,-2,-1,41*,-3
O=C(NC(Cc1ccccc1)c1nc2ccccc2[nH]1)C1CC(=O)N(c2ccc3c(c2)OCCO3)C1 (stereo unspecified),-9,55*,21,0,-3,-1,4,·
O=C1C2C(C(=O)N1/N=C/c1cc([N+](=O)[O-])c(O)cc1O)C1C=CC2C12CC2 (stereo unspecified),5,78*,19,21,19,-5,74*,-2
COc1ccccc1OCCSc1nnc(CNC(=O)c2ccco2)n1C,-1,48*,6,10,-2,-2,27,·
N/C(=N/S(=O)(=O)c1ccccc1)c1cccc([N+](=O)[O-])c1,-19,45*,-7,-11,-12,0,0,0
CC[N+](CC)(CC)CCOc1cccc(OCC[N+](CC)(CC)CC)c1OCC[N+](CC)(CC)CC,2,75*,20,17,3,-5,92*,-3
